Activity, Time and MSD data for 14 compounds are collected here from ChEMBL document CHEMBL3271992, “Synthesis of 4-alkyl and 4-(beta-alkylvinyl) derivatives of primaquine as potential antimalarials” (J Med Chem, 1979).

The test system of data set [1] is Plasmodium cynomolgi. The experiment in a line: Antimalarial activity against Plasmodium cynomolgi infected in rhesus monkey assessed as infection cure at 0.5 mg/kg administered via stomach tube once daily for 7 days with 2.5 mg of base/kg of chloroquine. The data set is classed as functional, organism-based. The arrangement: dose 0.5 mg/kg.
For data set [2], the system named is Plasmodium cynomolgi. The experiment in a line: Antimalarial activity against Plasmodium cynomolgi infected in rhesus monkey assessed as time duration between end of treatment and relapse at 0.5 mg/kg administered via stomach tube once daily for 7 days with 2.5 mg of base/kg of chloroquine1. Type of data set: functional.
The subject of data set [3] is Plasmodium cynomolgi. The experiment in a line: Antimalarial activity against Plasmodium cynomolgi infected in rhesus monkey assessed as time duration between end of treatment and relapse at 1 mg/kg administered via stomach tube once daily for 7 days with 2.5 mg of base/kg of chloroquine1. Type of data set: functional.
The test system of the next data set is Leishmania donovani. The experiment in a line: Antileishmanial activity against Leishmania donovani infected in hamster. Type of data set: functional, organism-based.
Data set [4] relates to Plasmodium cynomolgi. The experiment in a line: Antimalarial activity against Plasmodium cynomolgi infected in rhesus monkey assessed as infection cure at 1 mg/kg administered via stomach tube once daily for 7 days with 2.5 mg of base/kg of chloroquine. Type of data set: functional, organism-based. The arrangement: dose 1 mg/kg.
Data set [5] relates to Plasmodium berghei. The experiment in a line: Antimalarial activity against blood schizont stage of Plasmodium berghei infected in mouse assessed as mean survival time at 20 mg/kg (reference value: 6.2 +/- 0.5 days). Type of data set: functional.
Data set [6] deals with Plasmodium berghei. In words: Antimalarial activity against blood schizont stage of Plasmodium berghei infected in mouse assessed as mean survival time at 320 mg/kg (reference value: 6.2 +/- 0.5 days). Type of data set: functional.
Data set [7] relates to Plasmodium berghei. In words: Antimalarial activity against blood schizont stage of Plasmodium berghei infected in mouse assessed as mean survival time at 80 mg/kg (reference value: 6.2 +/- 0.5 days). The data set is classed as functional.
The subject of data set [8] is Plasmodium berghei yoelii. In words: Antimalarial activity against sporozoite stage of Plasmodium berghei yoelii infected in mouse assessed as survival at 10 mg/kg, sc after 30 days. Type of data set: functional, organism-based. The arrangement: dose 10 mg/kg. A digest of the protocol:
(§1)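 Mice infected with P. berghei yoelii (sporozoite challenge) were dosed on the day of challenge, in groups of five, either orally or subcutaneously at several dose levels. Compound was dissolved or suspended in 0.5% hydroxyethylcellulose–0.1% Tween 80. Prophylactic activity was read as survival of treated mice to 30 days, reported as cures per number treated, with toxic deaths noted.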

Data set [9] relates to Plasmodium berghei yoelii. In words: Antimalarial activity against sporozoite stage of Plasmodium berghei yoelii infected in mouse assessed as survival at 2.5 mg/kg, po after 30 days. The data set is classed as functional, organism-based. The arrangement: dose 2.5 mg/kg. A digest of the protocol: as §1
For data set [10], the system named is Plasmodium berghei yoelii. The experiment in a line: Antimalarial activity against sporozoite stage of Plasmodium berghei yoelii infected in mouse assessed as survival at 160 mg/kg, sc after 30 days. The data set is classed as functional, organism-based. Also noted: dose 160 mg/kg. The procedure, abridged:
as §1

For data set [11], the system named is Plasmodium berghei yoelii. In words: Antimalarial activity against sporozoite stage of Plasmodium berghei yoelii infected in mouse assessed as survival at 10 mg/kg, po after 30 days. The data set is classed as functional, organism-based. Also noted: dose 10 mg/kg. The procedure, abridged:
as §1

Data set [12] concerns Plasmodium berghei. The experiment in a line: Antimalarial activity against blood schizont stage of Plasmodium berghei infected in mouse assessed as mean survival time at 40 mg/kg (reference value: 6.2 +/- 0.5 days). The data set is classed as functional.
Data set [13] deals with Mus musculus. In words: Toxicity in mouse infected with Plasmodium berghei assessed as death at 320 mg/kg after 2 to 5 days. The data set is classed as organism-based. As to conditions: in vivo. The arrangement: dose 320 mg/kg.
Data set [14] relates to Mus musculus. In words: Toxicity in mouse infected with Plasmodium berghei assessed as death at 640 mg/kg after 2 to 5 days. The data set is classed as organism-based. Particulars: in vivo. The arrangement: dose 640 mg/kg.
The subject of data set [15] is Plasmodium berghei. In words: Antimalarial activity against blood schizont stage of Plasmodium berghei infected in mouse assessed as mean survival time at 160 mg/kg (reference value: 6.2 +/- 0.5 days). Type of data set: functional.
Data set [16] has as its system Plasmodium berghei yoelii. In words: Antimalarial activity against sporozoite stage of Plasmodium berghei yoelii infected in mouse assessed as survival at 2.5 mg/kg, sc after 30 days. The data set is classed as functional, organism-based. The arrangement: dose 2.5 mg/kg. A digest of the protocol: as §1
Data set [17] relates to Plasmodium berghei. In words: Antimalarial activity against blood schizont stage of Plasmodium berghei infected in mouse assessed as mean survival time at 640 mg/kg (reference value: 6.2 +/- 0.5 days). Type of data set: functional.
The test system of data set [18] is Plasmodium cynomolgi. In words: Antimalarial activity against Plasmodium cynomolgi infected in rhesus monkey assessed as time duration between end of treatment and relapse at 0.25 mg/kg administered via stomach tube once daily for 7 days with 2.5 mg of base/kg of chloroquine1. Type of data set: functional, organism-based. Also noted: dose 0.25 mg/kg.
For data set [19], the system named is Plasmodium cynomolgi. The experiment in a line: Antimalarial activity against Plasmodium cynomolgi infected in rhesus monkey assessed as infection cure at 0.25 mg/kg administered via stomach tube once daily for 7 days with 2.5 mg of base/kg of chloroquine. Type of data set: functional, organism-based. Also noted: dose 0.25 mg/kg.

Structures are written as SMILES. Calls of active or inactive are those of the source. The rule behind the calls is not given here.

With `CCCc1ccnc2c(NC(C)CCCN)cc(OC)cc12.O=C(O)/C=C/C(=O)O` (stereo unspecified), the result in the data set on Plasmodium cynomolgi [1], in the data set on Leishmania donovani and in the data set on Plasmodium cynomolgi [4] was inactive. For the same compound, the figures for the Time in the data set with Plasmodium cynomolgi [2] and in the data set with Plasmodium cynomolgi [3] were 7 days and 23 days, respectively.
Turning to `COc1cc(NC(C)CCCN)c2nccc(CCCC3CCCCC3)c2c1.O=C(O)/C=C/C(=O)O` (stereo unspecified), the outcome in the data set with Plasmodium cynomolgi [1], with Leishmania donovani and in the data set on Plasmodium cynomolgi [4] was inactive. For the same compound, the Time with Plasmodium cynomolgi [2] was 6 days; in the data set with Plasmodium cynomolgi [3], 8 days. In addition, the results for the MSD with Plasmodium berghei [5], in the data set on Plasmodium berghei [6] and in the data set on Plasmodium berghei [7] were 0.3 days, 0.9 days and 0.4 days, respectively.
Turning to `Br.COc1cc(NC(C)CCCN)c2nccc(/C=C/CC3CCCCC3)c2c1` (stereo unspecified), the MSD in the data set on Plasmodium berghei [5] was 0.4 days; with Plasmodium berghei [6], -0.4 days; in the data set on Plasmodium berghei [7], 0.9 days. The result in the data set with Leishmania donovani was inactive.
Turning to `C/C=C/c1ccnc2c(NC(C)CCCN)cc(OC)cc12.O=C(O)/C=C/C(=O)O` (stereo unspecified), the result (in the data set with Plasmodium cynomolgi [1]; in data set [8]; in the data set with Leishmania donovani; in the data set on Plasmodium cynomolgi [4]) was inactive. In addition, the figures for the Time in the data set on Plasmodium cynomolgi [2] and in the data set with Plasmodium cynomolgi [3] were 8 days and 18 days, respectively.
For `CCC(C)Cc1ccnc2c(NC(C)CCCN)cc(OC)cc12.O=C(O)/C=C/C(=O)O` (stereo unspecified), the outcome in the data set with Plasmodium cynomolgi [1], in the data set with Leishmania donovani and with Plasmodium cynomolgi [4] was inactive. For the same compound, the Time was found to be 7 days in the data set on Plasmodium cynomolgi [2] and 9 days in the data set with Plasmodium cynomolgi [3].
In the case of `CCCCc1ccnc2c(NC(C)CCCN)cc(OC)cc12.O=C(O)/C=C/C(=O)O` (stereo unspecified), the result (in data set [9]; with Plasmodium cynomolgi [1]; in [8]; with Leishmania donovani; with Plasmodium cynomolgi [4]) was inactive. Further, the Time in the data set on Plasmodium cynomolgi [2] was 5 days; in the data set with Plasmodium cynomolgi [3], 22 days.
On to `COc1cc(NC(C)CCCN)c2nccc(C=C(C)C)c2c1` (stereo unspecified), for which the result in the data set with Leishmania donovani was inactive.
As for `COc1cc(NC(C)CCCN)c2nccc(/C=C/C3CCCCC3)c2c1` (stereo unspecified), the outcome (in data set [8]; in data set [10]; in the data set on Leishmania donovani; in [11]) was inactive.
In the case of `COc1cc(NC(C)CCCN)c2ncccc2c1` (stereo unspecified) [PRIMAQUINE], the MSD with Plasmodium berghei [12] is 5 days; in the data set on Plasmodium berghei [5], 4 days; in the data set on Plasmodium berghei [7], 9.4 days. Besides, the Activity entry in the data set with Mus musculus [13] and with Mus musculus [14] was “Toxic” in each case.
Turning to `CC/C(C)=C\c1ccnc2c(NC(C)CCCN)cc(OC)cc12` (stereo unspecified), the result with Leishmania donovani was inactive.
Turning to `CC/C=C/c1ccnc2c(NC(C)CCCN)cc(OC)cc12.O=C(O)/C=C/C(=O)O` (stereo unspecified), the outcome (in [9]; in the data set with Plasmodium cynomolgi [1]; in [16]; in the data set on Leishmania donovani; in the data set on Plasmodium cynomolgi [4]) was inactive. Besides, the MSD in the data set on Plasmodium berghei [12] came out at 5.1 days; with Plasmodium berghei [15], 7.5 days; with Plasmodium berghei [5], 3.1 days; in the data set on Plasmodium berghei [6], 9.5 days; with Plasmodium berghei [17], 10.3 days; in the data set with Plasmodium berghei [7] it was 6.5 days. The Time turned out to be 6 days in the data set on Plasmodium cynomolgi [2] and 10 days with Plasmodium cynomolgi [3].
Regarding `COc1cc(NC(C)CCCN)c2nccc(CCC3CCCCC3)c2c1.O=C(O)/C=C/C(=O)O` (stereo unspecified), the MSD amounted to 0.3 days in the data set on Plasmodium berghei [12], 0.3 days in the data set with Plasmodium berghei [15] and 0.5 days with Plasmodium berghei [17]. Besides, in the data set on Leishmania donovani, the result was inactive.
Regarding `COc1cc(NC(C)CCCN)c2nccc(CC3CCCCC3)c2c1.O=C(O)/C=C/C(=O)O` (stereo unspecified), the result in the data set on Plasmodium cynomolgi [1], in the data set on Leishmania donovani and in the data set with Plasmodium cynomolgi [4] was inactive. Also, the Time was 6 days in the data set on Plasmodium cynomolgi [2] and 7 days in the data set with Plasmodium cynomolgi [3].
For the compound `C/C=C\c1ccnc2c(NC(C)CCCN)cc(OC)cc12.O=C(O)/C=C/C(=O)O` (mixture of isomers), the outcome (in data set [9]; in the data set with Plasmodium cynomolgi [1]; in the data set with Plasmodium cynomolgi [18]; in the data set on Leishmania donovani; in the data set on Plasmodium cynomolgi [4]; with Plasmodium cynomolgi [19]) was inactive. Also, the Time in the data set with Plasmodium cynomolgi [2] and with Plasmodium cynomolgi [3] was 6 days throughout.
